Experimental data from paper PMC9660540 (Clinical Cancer Research, 2022).

How the values were obtained:
[1] = system: intratumoral adenosine signaling; details: ref [12], cited from earlier work
NSCLC (post-IO) = assay: Tumor response; assay type: in vivo, human
[2] = Causally related adverse events, phase Ia/Ib study in patients with solid tumors; assay type: in vivo, human
Method in brief: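 Expansion cohorts received nanosuspension at 100 mg once daily. The safety set was all patients given ≥1 dose, classified by the treatment actually received. Treatment was delayed or reduced for grade ≥3 or clinically significant nonhematologic toxicity.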

For `Cc1cc(-c2nnc(N)nc2-c2ccc(F)cc2)cc(Cl)n1` [AZD4635], the “Patients with concordant increases in gene-expression signatures of cytolytic activity and IFNG signaling” value ([1]; among the 5 patients with decreased adenosine signaling) is listed as 4 patients, the “Patients in whom intratumoral adenosine signaling decreased” value ([1]; nanosuspension 75 or 100 mg, 2 weeks of monotherapy, of 7 patients) is listed as 5 patients and the “Best response of SD” value (NSCLC (post-IO); NSCLC) is listed as 5 (33.3%) n (%). The “Disease control at 22 Weeks, Yes” value (NSCLC (post-IO); NSCLC Post-IO) was 1 (6.7%) n (%), the “Causally related AE grade ≥3: ALT increased” value ([2]; CRC IO-naïve) was 0 n (%) and the “Causally related AE grade ≥3: Abdominal pain” value ([2]; CRC IO-naïve) was 0 n (%). The “Causally related AE grade ≥3: Anemia” value ([2]; CRC IO-naïve) was 0 n (%), the “Causally related AE grade ≥3: Arthralgia” value ([2]; CRC IO-naïve) was 0 n (%) and the “Causally related AE grade ≥3: Blood creatinine increased” value ([2]; CRC IO-naïve) was 0 n (%). For the same compound, the “Causally related AE grade ≥3: CRP increased” value ([2]; CRC IO-naïve) was 0 n (%), the “Causally related AE grade ≥3: Dermatitis psoriasiform” value ([2]; CRC IO-naïve) was 0 n (%) and the “Causally related AE grade ≥3: Diarrhea” value ([2]; CRC IO-naïve) was 0 n (%). For the same compound, the “Causally related AE grade ≥3: Dizziness” value ([2]; CRC IO-naïve) was 0 n (%), the “Causally related AE grade ≥3: Dyspnea” value ([2]; CRC IO-naïve) was 0 n (%) and the “Causally related AE grade ≥3: Fatigue” value ([2]; CRC IO-naïve) was 1 (4.0) n (%). For the same compound, the “Causally related AE grade ≥3: Headache” value ([2]; CRC IO-naïve) was 0 n (%), the “Causally related AE grade ≥3: Hyperglycemia” value ([2]; CRC IO-naïve) was 0 n (%) and the “Causally related AE grade ≥3: Hypertension” value ([2]; CRC IO-naïve) was 0 n (%). The “Causally related AE grade ≥3: Hypophosphatemia” value ([2]; CRC IO-naïve) was 0 n (%), the “Causally related AE grade ≥3: Insomnia” value ([2]; CRC IO-naïve) was 0 n (%) and the “Causally related AE grade ≥3: Lipase increased” value ([2]; CRC IO-naïve) was 0 n (%). The “Causally related AE grade ≥3: Lymphocyte count decreased” value ([2]; CRC IO-naïve) was 0 n (%), the “Causally related AE grade ≥3: Myositis” value ([2]; CRC IO-naïve) was 0 n (%) and the “Causally related AE grade ≥3: Nausea” value ([2]; CRC IO-naïve) was 0 n (%). The “Causally related AE grade ≥3: Neutrophil count decreased” value ([2]; CRC IO-naïve) was 0 n (%), the “Causally related AE grade ≥3: Obliterative bronchiolitis” value ([2]; CRC IO-naïve) was 0 n (%) and the “Causally related AE grade ≥3: Rash” value ([2]; CRC IO-naïve) was 0 n (%). The “Causally related AE grade ≥3: Sudden death” value ([2]; CRC IO-naïve) was 1 (4.0) n (%), the “Causally related AE grade ≥3: Type I diabetes mellitus” value ([2]; CRC IO-naïve) was 0 n (%) and the “Causally related AE grade ≥3: Vomiting” value ([2]; CRC IO-naïve) was 1 (4.0) n (%). The “≥Grade 3 causally related AE” value ([2]; CRC IO-naïve) was 3 (12.0) n (%), the “Causally related AE grade ≥3: ALT increased” value ([2]; NSCLC Post-IO) was 0 n (%) and the “Causally related AE grade ≥3: Abdominal pain” value ([2]; NSCLC Post-IO) was 0 n (%). The “Causally related AE grade ≥3: Anemia” value ([2]; NSCLC Post-IO) was 0 n (%), the “Causally related AE grade ≥3: Arthralgia” value ([2]; NSCLC Post-IO) was 0 n (%) and the “Causally related AE grade ≥3: Blood creatinine increased” value ([2]; NSCLC Post-IO) was 0 n (%). The “Causally related AE grade ≥3: CRP increased” value ([2]; NSCLC Post-IO) was 0 n (%), the “Causally related AE grade ≥3: Dermatitis psoriasiform” value ([2]; NSCLC Post-IO) was 0 n (%) and the “Causally related AE grade ≥3: Diarrhea” value ([2]; NSCLC Post-IO) was 0 n (%). The “Causally related AE grade ≥3: Dizziness” value ([2]; NSCLC Post-IO) was 0 n (%), the “Causally related AE grade ≥3: Dyspnea” value ([2]; NSCLC Post-IO) was 0 n (%) and the “Causally related AE grade ≥3: Fatigue” value ([2]; NSCLC Post-IO) was 1 (5.9) n (%). For the same compound, the “Causally related AE grade ≥3: Headache” value ([2]; NSCLC Post-IO) was 0 n (%), the “Causally related AE grade ≥3: Hyperglycemia” value ([2]; NSCLC Post-IO) was 0 n (%) and the “Causally related AE grade ≥3: Hypertension” value ([2]; NSCLC Post-IO) was 0 n (%). For the same compound, the “Causally related AE grade ≥3: Hypophosphatemia” value ([2]; NSCLC Post-IO) was 0 n (%), the “Causally related AE grade ≥3: Insomnia” value ([2]; NSCLC Post-IO) was 0 n (%) and the “Causally related AE grade ≥3: Lipase increased” value ([2]; NSCLC Post-IO) was 0 n (%). The “Causally related AE grade ≥3: Lymphocyte count decreased” value ([2]; NSCLC Post-IO) was 0 n (%), the “Causally related AE grade ≥3: Myositis” value ([2]; NSCLC Post-IO) was 0 n (%) and the “Causally related AE grade ≥3: Nausea” value ([2]; NSCLC Post-IO) was 0 n (%). The “Causally related AE grade ≥3: Neutrophil count decreased” value ([2]; NSCLC Post-IO) was 0 n (%), the “Causally related AE grade ≥3: Obliterative bronchiolitis” value ([2]; NSCLC Post-IO) was 0 n (%) and the “Causally related AE grade ≥3: Rash” value ([2]; NSCLC Post-IO) was 0 n (%). The “Causally related AE grade ≥3: Sudden death” value ([2]; NSCLC Post-IO) was 0 n (%), the “Causally related AE grade ≥3: Type I diabetes mellitus” value ([2]; NSCLC Post-IO) was 0 n (%) and the “Causally related AE grade ≥3: Vomiting” value ([2]; NSCLC Post-IO) was 0 n (%). The “≥Grade 3 causally related AE” value ([2]; NSCLC Post-IO) was 1 (5.9) n (%), the “Causally related AE grade ≥3: ALT increased” value ([2]; Other IO-naïve) was 0 n (%) and the “Causally related AE grade ≥3: Abdominal pain” value ([2]; Other IO-naïve) was 1 (5.3) n (%). For the same compound, the “Causally related AE grade ≥3: Anemia” value ([2]; Other IO-naïve) was 0 n (%), the “Causally related AE grade ≥3: Arthralgia” value ([2]; Other IO-naïve) was 0 n (%) and the “Causally related AE grade ≥3: Blood creatinine increased” value ([2]; Other IO-naïve) was 0 n (%). For the same compound, the “Causally related AE grade ≥3: CRP increased” value ([2]; Other IO-naïve) was 0 n (%), the “Causally related AE grade ≥3: Dermatitis psoriasiform” value ([2]; Other IO-naïve) was 0 n (%) and the “Causally related AE grade ≥3: Diarrhea” value ([2]; Other IO-naïve) was 1 (5.3) n (%). The “Causally related AE grade ≥3: Dizziness” value ([2]; Other IO-naïve) was 0 n (%), the “Causally related AE grade ≥3: Dyspnea” value ([2]; Other IO-naïve) was 0 n (%) and the “Causally related AE grade ≥3: Fatigue” value ([2]; Other IO-naïve) was 2 (10.5) n (%). For the same compound, the “Causally related AE grade ≥3: Headache” value ([2]; Other IO-naïve) was 0 n (%), the “Causally related AE grade ≥3: Hyperglycemia” value ([2]; Other IO-naïve) was 0 n (%) and the “Causally related AE grade ≥3: Hypertension” value ([2]; Other IO-naïve) was 2 (10.5) n (%). For the same compound, the “Causally related AE grade ≥3: Hypophosphatemia” value ([2]; Other IO-naïve) was 0 n (%), the “Causally related AE grade ≥3: Insomnia” value ([2]; Other IO-naïve) was 0 n (%) and the “Causally related AE grade ≥3: Lipase increased” value ([2]; Other IO-naïve) was 0 n (%). The “Causally related AE grade ≥3: Lymphocyte count decreased” value ([2]; Other IO-naïve) was 0 n (%), the “Causally related AE grade ≥3: Myositis” value ([2]; Other IO-naïve) was 0 n (%) and the “Causally related AE grade ≥3: Nausea” value ([2]; Other IO-naïve) was 0 n (%). The “Causally related AE grade ≥3: Neutrophil count decreased” value ([2]; Other IO-naïve) was 0 n (%), the “Causally related AE grade ≥3: Obliterative bronchiolitis” value ([2]; Other IO-naïve) was 0 n (%) and the “Causally related AE grade ≥3: Rash” value ([2]; Other IO-naïve) was 0 n (%). For the same compound, the “Causally related AE grade ≥3: Sudden death” value ([2]; Other IO-naïve) was 0 n (%), the “Causally related AE grade ≥3: Type I diabetes mellitus” value ([2]; Other IO-naïve) was 0 n (%) and the “Causally related AE grade ≥3: Vomiting” value ([2]; Other IO-naïve) was 0 n (%). For the same compound, the “≥Grade 3 causally related AE” value ([2]; Other IO-naïve) was 5 (26.3) n (%) and the “Causally related AE grade ≥3: ALT increased” value ([2]; Other Post-IO) was 0 n (%).
